In PubChem BioAssay:
Activity calls are given as the source filed them.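 The calls were made as follows, unless noted: active = viability at or under a set limit in both replicates, limit being median viability minus 3 SD (cut at about 48% in these data, passing the limit was not always enough); inconclusive = at or under the limit in just one replicate; inactive = at or above the limit in both replicates.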

Assays:
[1] = HUVEC growth inhibition – cell-based, human, primary screen (AID 575;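 active = viability at or below 30% in both replicate assays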;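 also: 100% = median of untreated cell wells with 0.1% DMSO on each plate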); conditions: HUVEC proliferation, CellTiter-Glo luminescence, 72 h; at 10 µM; stronger effect = lower value
Summary of the method: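 System: primary human umbilical vein endothelial cells; Quantity: 1250 endothelial cells in each well; Buffer or medium: supplemented EBM, 2% fetal bovine serum; Doses: one dose, 10 µM final, 0.1% DMSO; Incubation: 72 h compound incubation; Technique: ATP-based CellTiter-Glo luminescent read; Evaluation: percent of median DMSO-control luminescence; Controls: vehicle and MePR control wells.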

[2] = H69AR cell proliferation blockers – human, duplicate replicates, primary screen (AID 580); conditions: H69AR lung tumor cells viability, ATP luminescence, 72 h; at 10 µM; stronger effect = lower value;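 also: 100% = mean luminescence of untreated wells and 0% = no signal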
[3] = MRP1 drug-resistance reversers in H69AR cells – cell-based, doxorubicin co-treatment, pilot screen (AID 601;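 active = viability loss from added drug above about 55%, and viability with drug at most 40%, in both replicates, limit read from the data, passing the limit was not always enough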); conditions: CellTiter-Glo, 72 h, at 10 µM; for differential viability (reversal): stronger effect = higher value
[4] = yeast transport mutant growth inhibition pilot in 384-well plates, post-Golgi transport modulator project (AID 636; in the data active = inhibition above about 31%); conditions: absorbance 615 nm, about 18 h, stronger effect = higher value
[5] = growth suppression of yeast trafficking mutant, preliminary HTS, modulators of trafficking downstream of Golgi apparatus project, 1536-format plate, OD 615 nm (AID 637; in the data active = inhibition above about 30%); conditions: yeast transport mutant growth, absorbance 615 nm, 18 h; stronger effect = higher value
[6] = H69AR cells + 2 uM doxorubicin, measured here: viability with 2 uM doxorubicin, stronger effect = lower value
[7] = H69AR cells, compound alone cytotoxicity

Structure (SMILES)	viability [1]	viability [2]	differential viability (reversal) ([3]; H69AR cells + 2 uM doxorubicin)	viability [3, 6]	viability [3, 7]	inhibition [4]	inhibition [5]
COc1ccc(C2(C(=O)Nc3cc(C)on3)CCOCC2)cc1	98% (inactive)	88.1% (inactive)	1.2% (inactive)	86.9%	88.1%	-5.87% (inactive)	10.8% (inactive)
O=C(NC1CCCCC1)C(c1ccc(Cl)cc1)N(C(=O)c1cnccn1)c1ccc2c(c1)OCO2 (centres undefined)	80.4% (inactive)	80.2% (inactive)	4.39% (inactive)	75.8%	80.2%	-5.47% (inactive)	-5.71% (inactive)
O=C(c1nc2n(n1)C(c1ccc(Cl)cc1)C=C(c1ccccc1)N2)N1CCOCC1 (centres undefined)	96.9% (inactive)	91.9% (inactive)	-6.89% (inactive)	98.8%	91.9%	-1.18% (inactive)	-1.9% (inactive)
CCS(=O)(=O)c1nc2ccccc2n1CC(=O)N1CCOCC1	95.4% (inactive)	91% (inactive)	3.73% (inactive)	87.2%	91%	-5.32% (inactive)	-1.27% (inactive)
O=c1oc2ccccc2c(O)c1CN1CCCCC1	96.3% (inactive)	99.9% (inactive)	16.1% (inactive)	83.8%	99.9%	-6% (inactive)	2.22% (inactive)
COc1ccc(C(=O)Cn2nnc(-c3cccs3)n2)cc1	102% (inactive)	90.9% (inactive)	4.98% (inactive)	85.9%	90.9%	-6.67% (inactive)	-3.65% (inactive)
CN(C)S(=O)(=O)N1CCN(S(=O)(=O)c2ccc(F)cc2)CC1	90.7% (inactive)	101% (inactive)	4.42% (inactive)	96.1%	101%	2.8% (inactive)	-2.22% (inactive)
Cc1cc(NCCCn2ccnc2)n2c(nc3ccccc32)c1C#N	94% (inactive)	100% (inactive)	7.14% (inactive)	93.3%	100%	4.29% (inactive)	6.51% (inactive)
CCn1c(Cc2ccccc2)nnc1SCC(=O)Nc1ccc(N2CCOCC2)c(Cl)c1	101% (inactive)	93.8% (inactive)	-8.62% (inactive)	102%	93.8%	-4.67% (inactive)	3.02% (inactive)
COC(=O)CN1C(=O)C2(C(C#N)=C(N)Oc3c2c(C)nn3-c2ccccc2)c2ccccc21 (centres undefined)	69.8% (inactive)	67.8% (inactive)	-5.54% (inactive)	73.3%	67.8%	-6.32% (inactive)	-1.43% (inactive)
CC1(c2ccncc2)Nc2ccccc2-c2nc3ccccc3n21 (centres undefined)	92.4% (inactive)	99.2% (inactive)	-2.33% (inactive)	101%	99.2%	-1.45% (inactive)	-0.95% (inactive)
O=S1(=O)C=C(Sc2nnc(-c3ccccc3)o2)c2ccccc21	42.9% (inactive)	1.65% (active)	0.375% (inactive)	1.27%	1.65%	57% (active)	95.8% (active)
CCCN(CCC)CCNS(=O)(=O)c1ccc2c(c1)oc(=O)n2C	97.1% (inactive)	105% (inactive)	12.9% (inactive)	92.5%	105%	-2.27% (inactive)	-2.06% (inactive)
CCCCCCNC(=O)c1c(N)n(/N=C/c2ccco2)c2nc3ccccc3nc12	53.7% (inactive)	78.4% (inactive)	-0.96% (inactive)	79.4%	78.4%	-4.4% (inactive)	-0.16% (inactive)
O=c1c2ccc(-c3nnc4n3-c3ccccc3SC4)cc2nc2n1CCCCC2	94.9% (inactive)	94.4% (inactive)	8.88% (inactive)	85.5%	94.4%	-5.33% (inactive)	6.83% (inactive)
c1ccc(-c2nc3nonc3c3nc4ccccc4n23)cc1	93.8% (inactive)	88.8% (inactive)	-1.96% (inactive)	90.8%	88.8%	-6.27% (inactive)	1.9% (inactive)
COCCCNC(=O)CC(NS(=O)(=O)c1ccc(Cl)cc1)c1ccco1 (centres undefined)	106% (inactive)	87.5% (inactive)	2.94% (inactive)	84.6%	87.5%	-0.91% (inactive)	-3.02% (inactive)
CS(=O)(=O)N(CC(=O)N1CCCCCC1)c1ccccc1	95.2% (inactive)	98.2% (inactive)	8.29% (inactive)	90%	98.2%	-5.79% (inactive)	1.9% (inactive)
Cc1ccc2nc(CSc3nnc(-c4ccco4)n3-c3ccccc3)cc(=O)n2c1	109% (inactive)	87.2% (inactive)	-10.8% (inactive)	98%	87.2%	4.81% (inactive)	16.4% (inactive)
Cc1ccc(CC23CN4CCN(CC(C4)C2O)C3)c(C)c1 (centres undefined)	109% (inactive)	94.6% (inactive)	8.52% (inactive)	86.1%	94.6%	-2.37% (inactive)	3.02% (inactive)
CCOC(=O)N1CCN(C(=O)Nc2ccc(Cl)cc2)CC1	97.7% (inactive)	98.3% (inactive)	14.8% (inactive)	83.4%	98.3%	-3.55% (inactive)	4.6% (inactive)

Structure (SMILES)	viability [1]	viability [2]	differential viability (reversal) ([3]; H69AR cells + 2 uM doxorubicin)	viability [3, 6]	viability [3, 7]	inhibition [4]	inhibition [5]
Cc1nc2cc(NC(=O)N3CC4(C)CC3CC(C)(C)C4)ccc2n1C (centres undefined)	100% (inactive)	89.7% (inactive)	7.53% (inactive)	82.2%	89.7%	-6.71% (inactive)	-8.1% (inactive)
Cc1ccc(C)c(C(=O)NC2CC(C)(C)NC(C)(C)C2)c1	98.5% (inactive)	86.7% (inactive)	-0.525% (inactive)	87.3%	86.7%	-5.71% (inactive)	-6.98% (inactive)
Cc1cc(C)n(-c2nc(C)nc3c2cnn3-c2ccccc2)n1	87.4% (inactive)	87.3% (inactive)	-1.5% (inactive)	88.8%	87.3%	-3.77% (inactive)	6.19% (inactive)
CCN(CC(=O)O)S(=O)(=O)c1cc(Cl)ccc1Cl	96.5% (inactive)	90.9% (inactive)	-1.08% (inactive)	92%	90.9%	-7.2% (inactive)	-1.75% (inactive)
CN(C)CCSc1nnc2sc3ccccc3n12	94.2% (inactive)	92.8% (inactive)	-0.905% (inactive)	93.7%	92.8%	-5.92% (inactive)	-5.08% (inactive)
COCCN(CC(=O)Nc1ccccc1C)S(=O)(=O)c1ccc(S(=O)(=O)N2CCCC2)cc1	101% (inactive)	95.7% (inactive)	4.26% (inactive)	91.5%	95.7%	-7.2% (inactive)	4.13% (inactive)
COc1ccccc1NS(=O)(=O)c1ccc(NC(=O)c2nc3ncccn3n2)cc1	94.7% (inactive)	96.3% (inactive)	11.2% (inactive)	85.1%	96.3%	-1.17% (inactive)	7.3% (inactive)
Cc1nc2ccccc2c(=O)n1NC(=O)c1ccc(F)cc1Cl	103% (inactive)	94.2% (inactive)	-4.19% (inactive)	98.4%	94.2%	-4.34% (inactive)	2.22% (inactive)
O=S(=O)(c1ccccc1)N1CCN(C2CCCCCCC2)CC1	100% (inactive)	87.5% (inactive)	-6.82% (inactive)	94.3%	87.5%	-1.45% (inactive)	1.9% (inactive)
CC(=O)OC(C(=O)NCc1ccco1)c1cccnc1 (centres undefined)	104% (inactive)	87% (inactive)	3.39% (inactive)	83.6%	87%	-2.08% (inactive)	2.86% (inactive)
CSc1n[nH]c(NCc2ccccc2)n1	96.5% (inactive)	96.8% (inactive)	0.755% (inactive)	96.1%	96.8%	-5.13% (inactive)	1.43% (inactive)
COc1cccc(-c2csc3nc[nH]c(=O)c23)c1	92.6% (inactive)	86.7% (inactive)	16.7% (inactive)	70%	86.7%	-5.73% (inactive)	5.71% (inactive)
CC1CCN(C(=O)CSc2nnc(-c3cccnc3)n2C2CCCCC2)CC1	112% (inactive)	97.5% (inactive)	-3.36% (inactive)	101%	97.5%	-2.76% (inactive)	0.16% (inactive)
CCN1C(=O)/C(=C/N2CCc3ccccc32)SC1=S	98.3% (inactive)	58.5% (inactive)	-3.35% (inactive)	61.9%	58.5%	-2.63% (inactive)	0.95% (inactive)
O=C(Nc1ccc(Cl)c(Cl)c1)Nc1cc(C(=O)N2CCOCC2)ccc1N1CCCCC1	105% (inactive)	95.9% (inactive)	4.12% (inactive)	91.8%	95.9%	-4.08% (inactive)	-2.22% (inactive)
O=C(CCC(=O)N1CCN(S(=O)(=O)c2ccccc2)CC1)c1cccs1	102% (inactive)	90.9% (inactive)	4.42% (inactive)	86.5%	90.9%	-5.32% (inactive)	-3.33% (inactive)
Cc1csc(NC(=O)c2cccc(S(=O)(=O)N3CCCCC3)c2)n1	70.6% (inactive)	87.5% (inactive)	-3.96% (inactive)	91.5%	87.5%	-3.51% (inactive)	-9.05% (inactive)
CCOc1ccc2cc(C#N)c(SCC(=O)N3CCC(C)CC3)nc2c1	43.5% (inactive)	34.4% (active)	0.44% (inactive)	33.9%	34.4%	-8.8% (inactive)	-1.11% (inactive)
Cc1ccccc1NC(=O)c1ccccc1	103% (inactive)	99.6% (inactive)	11.8% (inactive)	87.8%	99.6%	-5.92% (inactive)	2.7% (inactive)
O=C1C=C(NCc2ccco2)C2(CCCCC2)O1	95.7% (inactive)	105% (inactive)	22.5% (inactive)	82.2%	105%	-1.95% (inactive)	5.08% (inactive)
O=C(CN1C(=O)COc2ccccc21)NCCCN1CCN(Cc2ccccc2)CC1	98.5% (inactive)	87.3% (inactive)	2.35% (inactive)	85%	87.3%	3.51% (inactive)	22.4% (inactive)
